In ChEMBL document CHEMBL4411315, “Discovery of Novel Dual Histone Deacetylase and Mammalian Target of Rapamycin Target Inhibitors as a Promising Strategy for Cancer Therapy” (J Med Chem, 2019):
The source made the active and inactive calls. The rule behind the calls is not given here.

How the values were obtained:
[1] = Toxicity against NOD/SCID mouse xenografted with human MM1S cells assessed as mouse survival at 20 mg/kg, iv administered every 2 days for 5 days; assay type: organism-based; conditions: in vivo
Procedure, shortened: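 Female NOD/SCID mice, 5-6 weeks old, received 10^7 MM1S cells in 100 μL serum-free RPMI 1640 s.c. into the right flank. At 100-200 mm3 tumours they were randomised, 6 mice per group. Tumours were measured by caliper every 2 days. At the end, tumours were excised and weighed. Survivors are reported per group.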

MV4-11 [2] = assay: Induction of apoptosis in human MV4-11 cells assessed as early apoptotic cells at 20 nM after 48 hrs by Annexin V-FITC/propidium iodide staining-based flow cytometric analysis (reference value: 10.7%); assay type: functional
MV4-11 [3] = assay: Induction of apoptosis in human MV4-11 cells assessed as viable cells at 10 nM after 48 hrs by Annexin V-FITC/propidium iodide staining-based flow cytometric analysis (reference value: 84.1%); assay type: functional; conditions: MV4-11, 48 h, read-out: Activity
MM1.S [4] = assay: Induction of apoptosis in human MM1S cells assessed as viable cells at 40 nM after 48 hrs by Annexin V-FITC/propidium iodide staining-based flow cytometric analysis (reference value: 98.9%); assay type: functional; conditions: read-out: Activity
MM1.S [5] = assay: Cell cycle arrest in human MM1S cells assessed as accumulation at G2/M phase at 2.5 nM after 24 hrs by propidium iodide/RNase staining-based FACS analysis (reference value: 26.29%); assay type: functional
MV4-11 [6] = assay: Cell cycle arrest in human MV4-11 cells assessed as accumulation at G2/M phase at 10 nM after 24 hrs by propidium iodide/RNase staining-based FACS analysis (reference value: 18.79%); assay type: functional
MM1.S [7] = assay: Induction of apoptosis in human MM1S cells assessed as viable cells at 20 nM after 48 hrs by Annexin V-FITC/propidium iodide staining-based flow cytometric analysis (reference value: 98.9%); assay type: functional; conditions: read-out: Activity
Histone deacetylase 5 = Histone deacetylase 5 (Homo sapiens, UniProt Q9UQL6); assay: Inhibition of recombinant full length N-terminal GST-tagged human HDAC5 expressed in baculovirus expression system using Ac-peptide-AMC as substrate preincubated for 15 mins followed by substrate addition and measured after 1 hr by fluorescence assay
Histone deacetylase 5, sequence (Q9UQL6 whole entry): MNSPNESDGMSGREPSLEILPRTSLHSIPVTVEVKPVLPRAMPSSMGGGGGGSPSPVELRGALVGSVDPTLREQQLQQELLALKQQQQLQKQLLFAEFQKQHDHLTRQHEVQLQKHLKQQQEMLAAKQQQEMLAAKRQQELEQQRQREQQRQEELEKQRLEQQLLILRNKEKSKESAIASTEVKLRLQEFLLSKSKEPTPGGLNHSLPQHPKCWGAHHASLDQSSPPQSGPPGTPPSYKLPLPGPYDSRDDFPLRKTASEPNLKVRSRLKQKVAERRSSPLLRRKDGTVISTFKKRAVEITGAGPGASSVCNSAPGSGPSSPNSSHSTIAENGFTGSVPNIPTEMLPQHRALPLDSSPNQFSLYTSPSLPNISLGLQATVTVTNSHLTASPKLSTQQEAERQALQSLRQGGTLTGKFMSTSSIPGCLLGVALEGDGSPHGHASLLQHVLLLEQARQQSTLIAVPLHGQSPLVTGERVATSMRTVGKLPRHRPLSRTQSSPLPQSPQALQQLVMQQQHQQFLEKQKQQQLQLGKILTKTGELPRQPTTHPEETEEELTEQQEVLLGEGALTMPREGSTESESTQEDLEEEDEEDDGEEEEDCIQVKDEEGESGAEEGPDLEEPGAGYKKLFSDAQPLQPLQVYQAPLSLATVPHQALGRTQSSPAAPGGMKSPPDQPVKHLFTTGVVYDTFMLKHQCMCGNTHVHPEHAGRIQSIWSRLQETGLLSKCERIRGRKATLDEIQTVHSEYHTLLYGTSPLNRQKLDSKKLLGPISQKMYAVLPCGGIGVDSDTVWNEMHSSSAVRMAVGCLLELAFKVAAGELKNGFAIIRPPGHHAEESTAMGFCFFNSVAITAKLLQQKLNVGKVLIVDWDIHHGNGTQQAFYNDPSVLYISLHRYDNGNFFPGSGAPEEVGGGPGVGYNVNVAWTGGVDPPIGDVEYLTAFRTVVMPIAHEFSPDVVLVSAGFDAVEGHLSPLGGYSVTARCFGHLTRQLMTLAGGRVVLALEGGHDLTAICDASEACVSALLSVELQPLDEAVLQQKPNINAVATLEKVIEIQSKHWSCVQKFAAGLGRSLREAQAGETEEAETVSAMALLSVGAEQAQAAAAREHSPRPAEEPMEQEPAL

Histone deacetylase 2 = Histone deacetylase 2 (Homo sapiens, UniProt Q92769); assay: Inhibition of recombinant full length human HDAC2 expressed in baculovirus expression system using Ac-peptide-AMC as substrate preincubated for 15 mins followed by substrate addition and measured after 1 hr by fluorescence assay
Histone deacetylase 2, sequence (Q92769 whole entry): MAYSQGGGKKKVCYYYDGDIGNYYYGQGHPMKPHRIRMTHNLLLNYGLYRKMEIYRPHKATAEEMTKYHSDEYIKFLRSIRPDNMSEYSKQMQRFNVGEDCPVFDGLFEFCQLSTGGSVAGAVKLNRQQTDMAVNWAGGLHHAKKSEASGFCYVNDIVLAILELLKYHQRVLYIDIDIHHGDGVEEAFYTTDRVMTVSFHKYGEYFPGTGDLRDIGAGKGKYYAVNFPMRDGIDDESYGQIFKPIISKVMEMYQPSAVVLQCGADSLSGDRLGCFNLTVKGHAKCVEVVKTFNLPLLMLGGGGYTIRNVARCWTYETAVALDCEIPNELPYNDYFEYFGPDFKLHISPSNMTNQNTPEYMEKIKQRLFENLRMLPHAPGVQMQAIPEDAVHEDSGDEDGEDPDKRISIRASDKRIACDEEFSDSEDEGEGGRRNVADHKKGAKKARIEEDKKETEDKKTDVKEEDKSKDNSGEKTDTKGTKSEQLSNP

MM1.S [8] = assay: Cell cycle arrest in human MM1S cells assessed as accumulation at S phase at 1.25 nM after 24 hrs by propidium iodide/RNase staining-based FACS analysis (reference value: 24.49%); assay type: functional
MV4-11 [9] = assay: Induction of apoptosis in human MV4-11 cells assessed as late apoptotic cells at 40 nM after 48 hrs by Annexin V-FITC/propidium iodide staining-based flow cytometric analysis (reference value: 5.03%); assay type: functional
MM1.S [10] = assay: Induction of apoptosis in human MM1S cells assessed as necrotic cells at 160 nM after 48 hrs by Annexin V-FITC/propidium iodide staining-based flow cytometric analysis (reference value: 0.32%); assay type: functional
MM1.S [11] = assay: Cell cycle arrest in human MM1S cells assessed as accumulation at S phase at 2.5 nM after 24 hrs by propidium iodide/RNase staining-based FACS analysis (reference value: 24.49%); assay type: functional
HCT-116 = assay: Antiproliferative activity against human HCT116 cells after 72 hrs by MTT assay; assay type: functional, cell-based; conditions: HCT-116, 72 h
MV4-11 [12] = assay: Cell cycle arrest in human MV4-11 cells assessed as accumulation at G0/G1 phase at 10 nM after 24 hrs by propidium iodide/RNase staining-based FACS analysis (reference value: 44.79%); assay type: functional
MV4-11 [13] = assay: Induction of apoptosis in human MV4-11 cells assessed as early apoptotic cells at 40 nM after 48 hrs by Annexin V-FITC/propidium iodide staining-based flow cytometric analysis (reference value: 10.7%); assay type: functional
MV4-11 [14] = assay: Cell cycle arrest in human MV4-11 cells assessed as accumulation at G0/G1 phase at 1.25 nM after 24 hrs by propidium iodide/RNase staining-based FACS analysis (reference value: 44.79%); assay type: functional
MM1.S [15] = assay: Induction of apoptosis in human MM1S cells assessed as late apoptotic cells at 20 nM after 48 hrs by Annexin V-FITC/propidium iodide staining-based flow cytometric analysis (reference value: 0.42%); assay type: functional
OCI-AML2 = assay: Antiproliferative activity against human OCI-AML2 cells after 72 hrs by MTT assay; assay type: functional, cell-based; conditions: OCI-AML2, 72 h
MV4-11 [16] = assay: Cell cycle arrest in human MV4-11 cells assessed as accumulation at G2/M phase at 2.5 nM after 24 hrs by propidium iodide/RNase staining-based FACS analysis (reference value: 18.79%); assay type: functional
MM1.S [17] = assay: Induction of apoptosis in human MM1S cells assessed as late apoptotic cells at 160 nM after 48 hrs by Annexin V-FITC/propidium iodide staining-based flow cytometric analysis (reference value: 0.42%); assay type: functional
MM1.S [18] = assay: Induction of apoptosis in human MM1S cells assessed as necrotic cells at 80 nM after 48 hrs by Annexin V-FITC/propidium iodide staining-based flow cytometric analysis (reference value: 0.32%); assay type: functional
MV4-11 [19] = assay: Induction of apoptosis in human MV4-11 cells assessed as viable cells at 320 nM after 48 hrs by Annexin V-FITC/propidium iodide staining-based flow cytometric analysis (reference value: 84.1%); assay type: functional; conditions: MV4-11, 48 h, read-out: Activity
MV4-11 [20] = assay: Cell cycle arrest in human MV4-11 cells assessed as accumulation at S phase at 5 nM after 24 hrs by propidium iodide/RNase staining-based FACS analysis (reference value: 36.42%); assay type: functional
MM1.S [21] = assay: Induction of apoptosis in human MM1S cells assessed as late apoptotic cells at 320 nM after 48 hrs by Annexin V-FITC/propidium iodide staining-based flow cytometric analysis (reference value: 0.42%); assay type: functional
MM1.S [22] = assay: Antiproliferative activity against human MM1S cells after 72 hrs by MTT assay; assay type: functional, cell-based
MM1.S [23] = assay: Cell cycle arrest in human MM1S cells assessed as accumulation at G0/G1 phase at 10 nM after 24 hrs by propidium iodide/RNase staining-based FACS analysis (reference value: 49.22%); assay type: functional
[24] = target: Serine/threonine-protein kinase mTOR (Homo sapiens, UniProt P42345); assay: Inhibition of human recombinant mTOR expressed in mammalian expression system assessed as residual activity at 1 uM
Procedure, shortened: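 Radiometric kinase panel (99 kinases) run at 1 μM inhibitor in duplicate with [γ-33P]ATP, kinase-specific buffer and substrate at room temperature. The reaction was started with Mg/ATP and stopped with 0.5% phosphoric acid, then spotted on P30 filtermat, washed and scintillation counted. Results are expressed as % remaining activity versus DMSO control.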

With C[C@@H]1CN(C(=O)Nc2ccc(-c3nc(N4CCOCC4)c4cnn(CCCCCCC(=O)NO)c4n3)cc2)CCO1 the Activity [1] was “Non-Toxic”, the Activity (MV4-11 [2]) was 38.2% and the viability at 0.01 µM (MV4-11 [3]) was 75.2%. It also gave a viability at 0.04 µM (MM1.S [4]) of 70.1%, an Activity (MM1.S [5]) of 25.8% and an Activity (MV4-11 [6]) of 11.11%. For the same compound, the viability at 0.02 µM (MM1.S [7]) was 92.6%, the IC50 (Histone deacetylase 5) was over 1000 nM and the IC50 (Histone deacetylase 2) was 0.61 nM. It also gave an Activity (MM1.S [8]) of 22.05%, an Activity (MV4-11 [9]) of 57.6% and an Activity (MM1.S [10]) of 3.39%. For the same compound, the Activity (MM1.S [11]) was 21.59%, the IC50 (HCT-116) was 17.2 nM and the Activity (MV4-11 [12]) was 65.4%. It also gave an Activity (MV4-11 [13]) of 37.4%, an Activity (MV4-11 [14]) of 46.85% and an Activity (MM1.S [15]) of 4.78%. For the same compound, the IC50 (OCI-AML2) was 9.01 nM, the Activity (MV4-11 [16]) was 18.2% and the Activity (MM1.S [17]) was 63.3%. It also gave an Activity (MM1.S [18]) of 1.78%, a viability at 0.32 µM (MV4-11 [19]) of 2.57% and an Activity (MV4-11 [20]) of 21.32%. For the same compound, the Activity (MM1.S [21]) was 62%, the IC50 (MM1.S [22]) was 7.3 nM and the Activity (MM1.S [23]) was 66.96%. The inhibition [24] was “Active”.
